# A selection: hits, their analogues and other compounds. The true share with any hit is near 1.9%.
# PP1 counter: counter-screen for PP5 inhibitors: inhibitors of human PP1-alpha. purified PP1alpha, OMFP fluorescence. inhibition, % at 6.7 µM. 320,000 compounds, 0.9% hits. AID 2235;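 active = inhibition above the mean inhibition of all tested compounds plus 3 SD, computed separately for each screening campaign, cut at about 15% in these data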
# Target sequence (P62136 whole entry, looked up): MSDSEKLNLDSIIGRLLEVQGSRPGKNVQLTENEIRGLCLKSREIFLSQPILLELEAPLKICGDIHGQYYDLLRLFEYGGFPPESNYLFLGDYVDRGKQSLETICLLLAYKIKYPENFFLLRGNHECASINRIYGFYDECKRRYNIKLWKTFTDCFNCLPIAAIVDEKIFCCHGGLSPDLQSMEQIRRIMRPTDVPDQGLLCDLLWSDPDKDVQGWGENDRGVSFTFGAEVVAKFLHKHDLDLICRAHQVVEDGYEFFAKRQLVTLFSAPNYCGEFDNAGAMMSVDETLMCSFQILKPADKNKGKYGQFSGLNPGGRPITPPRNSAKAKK
# DNA FID counter-1: fluorescent intercalator displacement, NS3 helicase counter-screen; inhibition, % at 7.9 µM; 290,000 compounds, 0.17% hits; DNA fluorescent intercalator displacement, fluorescence;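 note: 0% = vehicle and 100% = reference compound; higher means more ethidium bromide displaced from hairpin DNA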
# PP5 primary: inhibitors of human protein phosphatase 5 (PP5) | inhibition, % at 6.7 µM | P53041 | 320,000 compounds, 0.18% hits | purified PP5c, OMFP substrate fluorescence;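 active = inhibition above the campaign's mean inhibition across all tested compounds plus 3 SD, cut at about 9.5% in these data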;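 note: 0% = DMSO only and 100% = 100 µM cantharidin control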
# HIF activator: HIF pathway transcriptional activation | U2OS HRE-luciferase reporter, luminescence; normalized: DMSO 0%, desferrioxamine 100% | activation, % at 7.5 µM (by protocol) | 300,000 compounds, 0.32% hits | AID 1910;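 active = mean activation of at least 10% of the iron chelator positive control signal, with at least half of replicates also reaching 10%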
# NS3 helicase inh: inhibitors of Hepatitis C virus NS3 helicase. inhibition, % at 10.9 µM. NS3 helicase DNA unwinding, Cy5 molecular beacon fluorescence. AID 1800. 290,000 compounds, 0.56% hits;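 active = inhibition above the mean of all tested compounds plus 3 SD, set per campaign, cut at about 35% in these data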;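 note: 0% = DMSO wells and 100% = thioflavine S control wells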
#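 Assay system – hepatitis C virus NS3 helicase domain fragment enzyme · Buffer or medium – MOPS pH 6.5, MgCl2, DTT, Tween20, BSA · Reagent – Cy5/quencher beacon DNA duplex and ATP to start · Compound – single 10.9 µM dose · Timing – 1 h at 25 °C · Technique – Cy5 beacon fluorescence read at start and 1 h · Measure – % inhibition of unwinding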
# NS3 helicase cf: confirmation of Hepatitis C virus NS3 helicase inhibitors; inhibition, % at 10.9 µM; NS3 helicase DNA unwinding, Cy5 molecular beacon fluorescence; 1,600 compounds, 31% hits; shares compounds with NS3 helicase inh;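 active = inhibition above the mean of all tested compounds plus 3 SD, cutoff set per campaign, cut at about 36% in these data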
# DNA FID counter-2: displaces DNA intercalator in HCV helicase counter-screen | shares compounds with NS3 helicase inh | DNA fluorescent intercalator displacement, fluorescence | inhibition, % at 7.9 µM | 1,600 compounds, 4% hits | AID 1945;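 note: 0% = vehicle and 100% = reference compound; higher means more displacement of ethidium bromide from the DNA hairpin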
# DNA FID DR: counter-screen for HCV NS3 helicase inhibitors: DNA intercalator displacement dose response; fluorescent intercalator displacement from DNA, fluorescence; AID 2172; IC50, µM; 120 tested, under 10 active; shares compounds with NS3 helicase inh; call rule not given here
# An asterisk follows results filed as active; . = not tested or not shown. Cut-off read from the data, not from the text of the source, unless noted: active = inhibition above about 37%; inactive = the rest.
SMILES,PP1 counter,DNA FID counter-1,PP5 primary,HIF activator,NS3 helicase inh,NS3 helicase cf,DNA FID counter-2,others
Cc1cccn2c(=O)c3cc(C(=O)NCCN4CCOCC4)c(=N)n(CCN4CCOCC4)c3nc12,-7,19,2,-1,9,.,.,
Oc1c(Br)cc(/C=N/n2c(-c3ccccc3)n[nH]c2=S)c(Br)c1O,4,-19,3,0,39*,65*,22,
Cc1ccc(C)c(/C=C/C(=O)c2ccccc(=O)c2O)c1,14,-24,2,2,38*,77*,16,DNA FID DR=>79
COC(=O)c1sc(N2C(=O)C(O)=C(C(=O)c3ccc(C)o3)C2c2cc(OC)ccc2OC)nc1C (stereo not given),13,-33,1,0,54*,93*,-20,DNA FID DR=>79
COc1ccc(NC(=O)C(=O)NCCN2CCN(C(=O)c3ccco3)CC2)cc1,1,-30,0,0,11,.,.,
COc1ccc(NC(=S)N2CCc3ccccc32)cc1OC,-2,-9,0,0,-6,.,.,
O=C(OCc1cc(=O)n2c(n1)sc1ccccc12)c1ccc(O)cc1O,6,-3,-2,0,36*,30,1,
CC(=O)Cc1nsc(NC(=O)c2ccc(COc3ccccc3Cl)o2)n1,2,-13,1,0,-16,.,.,
O=C(c1cnc(Cl)c(Cl)c1)N1CCC(Cc2ccccc2)CC1,-1,-26,4,0,37*,4,-36,
CCOc1ccc(-c2cc(C(=O)OC)nc3c2c(=O)n(C)c(=O)n3C)cc1,-2,-5,-1,-1,8,.,.,
O=C1C(=C2CCCCC2)SC(=S)N1Cc1ccco1,8,-15,1,0,72*,-23,-5,
Cc1ccc(NC(=S)NNC(=O)c2nnn(-c3ccccc3)c2C)cc1,-1,-15,4,3,0,.,.,
CC(=O)CC1=NC(C)(C)Cc2ccccc21,-1,-3,1,0,1,.,.,
O=C(Nc1nc2c(Cl)c(Cl)ccc2s1)C1CC1,1,-20,0,0,41*,2,-12,
Cn1c(=O)c(S(=O)C2CCCCC2)c(O)c2ccccc21 (stereo not given),0,.,1,0,.,.,.,
CCOc1ccc(OCCCCN(C)C)cc1,1,14,2,0,49*,-7,15,
CC1CCC(C(C)C)C(OC(=O)Cn2c(-c3ccc(Br)cc3)[n+](C)c3ccccc32)C1 (stereo not given),6,26,-2,0,-41,.,.,
Cc1cc(C)c(-c2c(O)c3cccc4c3n(c2=O)CCC4)c(C)c1,-4,-26,4,0,40*,-16,-3,
O=C(C1=C(O)C(=O)N(Cc2ccco2)C1c1cccc(Cl)c1)c1ccco1 (stereo not given),15,-42,0,1,48*,16,1,
O=C(CCS(=O)(=O)c1ccccc1)OCc1ccc([N+](=O)[O-])cc1,-5,-3,3,0,-7,.,.,
Cc1cc(C)cc(-n2c(SCC(=O)NCc3ccc4c(c3)OCO4)nc3ccccc3c2=O)c1,1,2,1,0,-3,.,.,
N#CC1=C(S)N(c2ccccc2)C(c2ccc(-c3cccc(Cl)c3)o2)NC1=O (stereo not given),11,-15,1,0,36*,60*,2,
CCO[C@@H]1OC(C(=O)NCc2nc3ccccc3[nH]2)=C[C@H](c2ccc(C(F)(F)F)cc2)[C@H]1CCCO,4,-18,3,-1,-21,.,.,
COc1cc(OC)c(C(=O)OCC(=O)Nc2c(C)n(C)n(-c3ccccc3)c2=O)cc1OC,-2,.,1,.,.,.,.,
CCOc1ccc(S(=O)(=O)N/N=C(\C)C2CCCCC2)cc1,1,-1,0,0,43*,-2,9,
SMILES,PP1 counter,DNA FID counter-1,PP5 primary,HIF activator,NS3 helicase inh,NS3 helicase cf,DNA FID counter-2,others
O=C(O)c1ccccc1-c1ccccc1C(=O)NNc1ccc([N+](=O)[O-])cc1,4,-14,-1,0,38*,-29,-6,
CC1=CN2C(=N)/C(=C/c3ccc([N+](=O)[O-])o3)C(=O)N=C2S1,7,-11,-1,2,51*,53*,12,DNA FID DR=>79
COC(=O)N/N=C/c1cc(OC)c(O)c([N+](=O)[O-])c1,0,-4,1,-3,-8,.,.,
O=C1N=c2ccccc2=C1c1sc(Nc2ccc(O)cc2)nc1O,.,7,.,.,72*,27,4,
Cc1cc(C)cc(-n2cc(C(=O)O)c(=O)cc2C)c1,-4,-5,-1,0,6,.,.,
Cc1ccc(C(=O)Nc2ccnc(-c3ccncc3)n2)cc1,-5,-10,-1,0,-5,.,.,
O=C(/C=C/c1ccc(O)c(O)c1)c1ccccc1O,5,4,0,5,-10,.,.,
Nc1nc2n(n1)C1(CCCCC1)C1=C(CCCC1)N2,-11,-9,1,0,17,.,.,
C[C@@H]1CCC[C@]2(O[C@H](CCO)C[C@@H](O)[C@@H]2O)O1,-2,.,1,-2,.,.,.,
Cc1ccc(-c2cc(-c3ccco3)c(C#N)c(=O)[nH]2)cc1,12,-27,2,0,42*,26,-1,
COc1cccc(C2C(C(=O)c3cc4ccccc4o3)=C(O)C(=O)N2c2cc(C)on2)c1 (stereo not given),25*,-42,0,0,41*,105*,5,
CCc1ccc(OCCCCN(C)Cc2ccccc2)cc1,5,22,3,-1,-47,.,.,
O=S(=O)(Nc1nc2ccccc2nc1NCC1CCCO1)c1ccccc1 (stereo not given),-4,-30,0,0,5,.,.,
COc1ccc(C2c3c(-c4ccccc4O)n[nH]c3C(=O)N2Cc2ccco2)cc1OC (stereo not given),-3,-35,3,-1,-2,.,.,
C#CCOCCOCCOCCNc1nc(N2CCN(C(=O)CCCCCCCCCCNC(=O)[C@@H](CCC(=O)O)n3cc(CCCCCN)nn3)CC2)nc(N2CCN(C(=O)CCCCCCCCCCNC(=O)[C@H]([C@@H](C)CC)n3cc(CCCCCN)nn3)CC2)n1,13,.,1,.,.,.,.,
COc1ccccc1/C=N\NC(=O)c1ccc(COc2ccc(C)c(C)c2)o1,1,.,2,0,.,.,.,
Cc1cc(N2C(=O)C(O)=C(C(=O)c3ccco3)C2c2cccc(Cl)c2)no1 (stereo not given),8,-29,-2,1,31,.,.,
COC(=O)CCC(=O)OC1(C)C(=O)C=C2C=C(C3CC3)N(CCN3CCOCC3)C=C2C1=O (stereo not given),1,.,9,0,.,.,.,
CCN(CC)c1ccc(N=Cc2c(C)[nH]c3ccccc23)cc1,2,3,2,0,38*,28,39*,
O=C1NN(c2ccccc2)C(=O)/C1=C\c1ccccc1OCC(=O)N1CCOCC1,0,-23,2,0,49*,-16,0,
COc1cc(/C=N/NC(N)=O)cc([N+](=O)[O-])c1O,0,2,0,0,39*,-12,5,
